Assay results: ChEMBL document CHEMBL1129660, “Studies on 6-aminoquinolones: synthesis and antibacterial evaluation of 6-amino-8-methylquinolones” (J Med Chem, 1996)
Values after ≈ are worked out from the molar mass of the structure shown.

System: Enterobacter cloacae
Assay: Antibacterial activity tested against Enterobacter cloacae OMNFI 174
Format: functional
In the case of `Cc1c(N2CCN(C)CC2)c([N+](=O)[O-])cc2c(=O)c(C(=O)O)cn(C3CC3)c12`, the MIC is reported as 8 µg/mL (≈ 20.7 µM). In the case of `Cc1c(N2CCc3ccccc3C2)c([N+](=O)[O-])cc2c(=O)c(C(=O)O)cn(C3CC3)c12`, the MIC is reported as 64 µg/mL (≈ 153 µM). `Cc1c(N2CCCC(C)(C)C2)c(N)cc2c(=O)c(C(=O)O)cn(C3CC3)c12` showed an MIC of 16 µg/mL (≈ 43.3 µM). Molecule `Cc1c(N2CCCCCC2)c(N)cc2c(=O)c(C(=O)O)cn(C3CC3)c12` has an MIC of 1 µg/mL (≈ 2.81 µM).

System: Shigella
Assay: Antibacterial activity tested against Shigella enteritidis
Format: functional
How it was run: (§1)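 MICs (µg/mL) determined by conventional agar dilution against a panel of eight Gram-negative and five Gram-positive reference strains.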
Work on `Cc1c(N2CCN(C)CC2)c([N+](=O)[O-])cc2c(=O)c(C(=O)O)cn(C3CC3)c12` yielded an MIC of 1 µg/mL (≈ 2.59 µM). In the case of `Cc1c(N2CCc3ccccc3C2)c([N+](=O)[O-])cc2c(=O)c(C(=O)O)cn(C3CC3)c12`, the MIC is reported as 64 µg/mL (≈ 153 µM). For `Cc1c(N2CCCC(C)(C)C2)c(N)cc2c(=O)c(C(=O)O)cn(C3CC3)c12`, the MIC was 16 µg/mL (≈ 43.3 µM). Molecule `Cc1c(N2CCCCCC2)c(N)cc2c(=O)c(C(=O)O)cn(C3CC3)c12` has an MIC of 1 µg/mL (≈ 2.81 µM).

System: Proteus vulgaris
Assay: Antibacterial activity tested against Proteus vulgaris CNUR 5
Format: functional
How it was run: as §1
`Cc1c(N2CCN(C)CC2)c([N+](=O)[O-])cc2c(=O)c(C(=O)O)cn(C3CC3)c12` showed an MIC of 64 µg/mL (≈ 166 µM). In the case of `Cc1c(N2CCc3ccccc3C2)c([N+](=O)[O-])cc2c(=O)c(C(=O)O)cn(C3CC3)c12`, the MIC is reported as 64 µg/mL (≈ 153 µM). Work on `Cc1c(N2CCCC(C)(C)C2)c(N)cc2c(=O)c(C(=O)O)cn(C3CC3)c12` yielded an MIC greater than 128 µg/mL. Work on `Cc1c(N2CCCCCC2)c(N)cc2c(=O)c(C(=O)O)cn(C3CC3)c12` yielded an MIC of 32 µg/mL (≈ 90 µM).

System: Providencia stuartii
Assay: Antibacterial activity tested against Providencia stuartii CNUR 5
Format: functional
How it was run: as §1
In the case of `Cc1c(N2CCN(C)CC2)c([N+](=O)[O-])cc2c(=O)c(C(=O)O)cn(C3CC3)c12`, the MIC is reported as 32 µg/mL (≈ 82.8 µM). Work on `Cc1c(N2CCc3ccccc3C2)c([N+](=O)[O-])cc2c(=O)c(C(=O)O)cn(C3CC3)c12` yielded an MIC of 64 µg/mL (≈ 153 µM). `Cc1c(N2CCCC(C)(C)C2)c(N)cc2c(=O)c(C(=O)O)cn(C3CC3)c12` gave an MIC of 8 µg/mL (≈ 21.7 µM). `Cc1c(N2CCCCCC2)c(N)cc2c(=O)c(C(=O)O)cn(C3CC3)c12` showed an MIC of 0.5 µg/mL (≈ 1.41 µM).

System: Staphylococcus epidermidis
Assay: Antibacterial activity tested against Staphylococcus epidermidis CPHL A2
Format: functional
How it was run: as §1
With `Cc1c(N2CCN(C)CC2)c([N+](=O)[O-])cc2c(=O)c(C(=O)O)cn(C3CC3)c12` the MIC was 2 µg/mL (≈ 5.18 µM). In the case of `Cc1c(N2CCc3ccccc3C2)c([N+](=O)[O-])cc2c(=O)c(C(=O)O)cn(C3CC3)c12`, the MIC is reported as 4 µg/mL (≈ 9.54 µM). With `Cc1c(N2CCCC(C)(C)C2)c(N)cc2c(=O)c(C(=O)O)cn(C3CC3)c12` the MIC was 1 µg/mL (≈ 2.71 µM). In the case of `Cc1c(N2CCCCCC2)c(N)cc2c(=O)c(C(=O)O)cn(C3CC3)c12`, the MIC is reported as 0.25 µg/mL (≈ 0.703 µM).

System: Enterococcus faecalis
Assay: Antibacterial activity tested against Streptococcus faecalis LEP Br
Format: functional
How it was run: as §1
Work on `Cc1c(N2CCN(C)CC2)c([N+](=O)[O-])cc2c(=O)c(C(=O)O)cn(C3CC3)c12` yielded an MIC of 16 µg/mL (≈ 41.4 µM). With `Cc1c(N2CCc3ccccc3C2)c([N+](=O)[O-])cc2c(=O)c(C(=O)O)cn(C3CC3)c12` the MIC was 4 µg/mL (≈ 9.54 µM). With `Cc1c(N2CCCC(C)(C)C2)c(N)cc2c(=O)c(C(=O)O)cn(C3CC3)c12` the MIC was 16 µg/mL (≈ 43.3 µM). `Cc1c(N2CCCCCC2)c(N)cc2c(=O)c(C(=O)O)cn(C3CC3)c12` showed an MIC of 2 µg/mL (≈ 5.63 µM).

System: Pseudomonas aeruginosa
Assay: Antibacterial activity tested against P. ae (Pseudomonas aeruginosa) ATCC 9027
Format: functional
How it was run: as §1
With `Cc1c(N2CCN(C)CC2)c([N+](=O)[O-])cc2c(=O)c(C(=O)O)cn(C3CC3)c12` the MIC was 64 µg/mL (≈ 166 µM). With `Cc1c(N2CCc3ccccc3C2)c([N+](=O)[O-])cc2c(=O)c(C(=O)O)cn(C3CC3)c12` the MIC was 64 µg/mL (≈ 153 µM). Work on `Cc1c(N2CCCC(C)(C)C2)c(N)cc2c(=O)c(C(=O)O)cn(C3CC3)c12` yielded an MIC of 64 µg/mL (≈ 173 µM). Molecule `Cc1c(N2CCCCCC2)c(N)cc2c(=O)c(C(=O)O)cn(C3CC3)c12` has an MIC of 4 µg/mL (≈ 11.3 µM).

System: Staphylococcus aureus
Assay: Antibacterial activity against Staphylococcus aureus ATCC 6538
Format: functional
How it was run: as §1
In the case of `Cc1c(N2CCN(C)CC2)c([N+](=O)[O-])cc2c(=O)c(C(=O)O)cn(C3CC3)c12`, the MIC is reported as 4 µg/mL (≈ 10.4 µM). For `Cc1c(N2CCc3ccccc3C2)c([N+](=O)[O-])cc2c(=O)c(C(=O)O)cn(C3CC3)c12`, the MIC was 64 µg/mL (≈ 153 µM). `Cc1c(N2CCCC(C)(C)C2)c(N)cc2c(=O)c(C(=O)O)cn(C3CC3)c12` gave an MIC of 0.5 µg/mL (≈ 1.35 µM). In the case of `Cc1c(N2CCCCCC2)c(N)cc2c(=O)c(C(=O)O)cn(C3CC3)c12`, the MIC is reported as 0.125 µg/mL (≈ 0.352 µM).

System: Klebsiella pneumoniae
Assay: Antibacterial activity tested against Klebsiella pneumoniae (Klebsiella pneumoniae) ATCC 10031
Format: functional
How it was run: as §1
`Cc1c(N2CCN(C)CC2)c([N+](=O)[O-])cc2c(=O)c(C(=O)O)cn(C3CC3)c12` showed an MIC of 16 µg/mL (≈ 41.4 µM). Work on `Cc1c(N2CCc3ccccc3C2)c([N+](=O)[O-])cc2c(=O)c(C(=O)O)cn(C3CC3)c12` yielded an MIC of 64 µg/mL (≈ 153 µM). `Cc1c(N2CCCC(C)(C)C2)c(N)cc2c(=O)c(C(=O)O)cn(C3CC3)c12` showed an MIC of 0.5 µg/mL (≈ 1.35 µM). Work on `Cc1c(N2CCCCCC2)c(N)cc2c(=O)c(C(=O)O)cn(C3CC3)c12` yielded an MIC of 0.03 µg/mL (≈ 0.0844 µM).

System: Escherichia coli
Assay: Antibacterial activity tested against Escherichia coli ISF 432
Format: functional
How it was run: as §1
`Cc1c(N2CCN(C)CC2)c([N+](=O)[O-])cc2c(=O)c(C(=O)O)cn(C3CC3)c12` showed an MIC of 4 µg/mL (≈ 10.4 µM). `Cc1c(N2CCc3ccccc3C2)c([N+](=O)[O-])cc2c(=O)c(C(=O)O)cn(C3CC3)c12` gave an MIC of 4 µg/mL (≈ 9.54 µM). In the case of `Cc1c(N2CCCC(C)(C)C2)c(N)cc2c(=O)c(C(=O)O)cn(C3CC3)c12`, the MIC is reported as 0.5 µg/mL (≈ 1.35 µM). `Cc1c(N2CCCCCC2)c(N)cc2c(=O)c(C(=O)O)cn(C3CC3)c12` gave an MIC of 0.03 µg/mL (≈ 0.0844 µM).

System: not listed separately
Assay: Geometric mean of antibacterial activity (Gram -ve bacteria) of the compound
Format: functional
How it was run: (§2)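 Geometric means calculated from agar-dilution MICs (µg/mL), taken separately across the five Gram-positive and the eight Gram-negative panel strains.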
With `Cc1c(N2CCN(C)CC2)c([N+](=O)[O-])cc2c(=O)c(C(=O)O)cn(C3CC3)c12` the Geometric mean was 13.454. With `Cc1c(N2CCc3ccccc3C2)c([N+](=O)[O-])cc2c(=O)c(C(=O)O)cn(C3CC3)c12` the Geometric mean was 45.25. `Cc1c(N2CCCC(C)(C)C2)c(N)cc2c(=O)c(C(=O)O)cn(C3CC3)c12` showed a Geometric mean of 6.17. `Cc1c(N2CCCCCC2)c(N)cc2c(=O)c(C(=O)O)cn(C3CC3)c12` gave a Geometric mean of 0.763.

System: Staphylococcus epidermidis
Assay: Antibacterial activity tested against Staphylococcus epidermidis HCF Berset C
Format: functional
How it was run: as §1
`Cc1c(N2CCN(C)CC2)c([N+](=O)[O-])cc2c(=O)c(C(=O)O)cn(C3CC3)c12` showed an MIC of 4 µg/mL (≈ 10.4 µM). `Cc1c(N2CCc3ccccc3C2)c([N+](=O)[O-])cc2c(=O)c(C(=O)O)cn(C3CC3)c12` showed an MIC of 2 µg/mL (≈ 4.77 µM). With `Cc1c(N2CCCC(C)(C)C2)c(N)cc2c(=O)c(C(=O)O)cn(C3CC3)c12` the MIC was 1 µg/mL (≈ 2.71 µM). Molecule `Cc1c(N2CCCCCC2)c(N)cc2c(=O)c(C(=O)O)cn(C3CC3)c12` has an MIC of 0.2 µg/mL (≈ 0.563 µM).

System: Escherichia coli
Assay: Antibacterial activity tested against Escherichia coli ATCC 8739
Format: functional
How it was run: as §1
In the case of `Cc1c(N2CCN(C)CC2)c([N+](=O)[O-])cc2c(=O)c(C(=O)O)cn(C3CC3)c12`, the MIC is reported as 16 µg/mL (≈ 41.4 µM). With `Cc1c(N2CCc3ccccc3C2)c([N+](=O)[O-])cc2c(=O)c(C(=O)O)cn(C3CC3)c12` the MIC was 64 µg/mL (≈ 153 µM). Work on `Cc1c(N2CCCC(C)(C)C2)c(N)cc2c(=O)c(C(=O)O)cn(C3CC3)c12` yielded an MIC of 0.5 µg/mL (≈ 1.35 µM). With `Cc1c(N2CCCCCC2)c(N)cc2c(=O)c(C(=O)O)cn(C3CC3)c12` the MIC was 2 µg/mL (≈ 5.63 µM).

System: Staphylococcus aureus
Assay: Antibacterial activity against Staphylococcus aureus MPR 5
Format: functional
How it was run: as §1
Work on `Cc1c(N2CCN(C)CC2)c([N+](=O)[O-])cc2c(=O)c(C(=O)O)cn(C3CC3)c12` yielded an MIC of 4 µg/mL (≈ 10.4 µM). For `Cc1c(N2CCc3ccccc3C2)c([N+](=O)[O-])cc2c(=O)c(C(=O)O)cn(C3CC3)c12`, the MIC was 0.25 µg/mL (≈ 0.596 µM). `Cc1c(N2CCCC(C)(C)C2)c(N)cc2c(=O)c(C(=O)O)cn(C3CC3)c12` showed an MIC of 0.5 µg/mL (≈ 1.35 µM). Molecule `Cc1c(N2CCCCCC2)c(N)cc2c(=O)c(C(=O)O)cn(C3CC3)c12` has an MIC of 0.125 µg/mL (≈ 0.352 µM).

System: Bacteria
Assay: Geometric mean of antibacterial activity (Gram +ve bacteria) of the compound
Format: functional
How it was run: as §2
`Cc1c(N2CCN(C)CC2)c([N+](=O)[O-])cc2c(=O)c(C(=O)O)cn(C3CC3)c12` gave a Geometric mean of 4.595. Molecule `Cc1c(N2CCc3ccccc3C2)c([N+](=O)[O-])cc2c(=O)c(C(=O)O)cn(C3CC3)c12` has a Geometric mean of 3.482. With `Cc1c(N2CCCC(C)(C)C2)c(N)cc2c(=O)c(C(=O)O)cn(C3CC3)c12` the Geometric mean was 1.132. Molecule `Cc1c(N2CCCCCC2)c(N)cc2c(=O)c(C(=O)O)cn(C3CC3)c12` has a Geometric mean of 0.275.
